Data published in ChEMBL document CHEMBL4411287, “Discovery and optimization of a series of 3-substituted indazole derivatives as multi-target kinase inhibitors for the treatment of lung squamous cell carcinoma” (Eur J Med Chem, 2019).

Columns and labels:
[1] = target: Cyclin-dependent kinase 1 (Homo sapiens) (UniProt P06493); assay: Inhibition of CDK1 (unknown origin) at 1000 nM relative to control
KG-1 = assay: Antiproliferative activity against human KG1 cells after 72 hrs by CCK8 assay; conditions: KG-1, 72 h
[2] = Cmax in ICR(CD-1) mouse at 10 mg/kg, po administered via gavage by triple quadrupole mass spectrometric analysis; type: ADME, organism-based; design: dose 10 mg/kg, route oral; conditions: in vivo
In short: (§1)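 Oral gavage at 1 mg/mL in 1% Tween80/water to male ICR mice (18-22 g, n=3). Plasma sampled at 0.25, 0.5, 1, 2, 4, 8 and 24 h, protein precipitated with methanol:acetonitrile (1:1) containing internal standard, and quantified by UPLC-triple quadrupole MS. AUC and MRT were taken from per-animal time-concentration curves. Cmax is the maximum plasma level and Tmax the time to reach it.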

[3] = target: Cyclin-dependent kinase 1 (Homo sapiens) (UniProt P06493); assay: Inhibition of CDK1 (unknown origin) at 100 nM relative to control
[4] = target: Fibroblast growth factor receptor 3 (Homo sapiens) (UniProt P22607); assay: Inhibition of FGFR3 (unknown origin) at 100 nM relative to control
Sequence of Fibroblast growth factor receptor 3 (Homo sapiens) (P22607 23-806 limits assumed): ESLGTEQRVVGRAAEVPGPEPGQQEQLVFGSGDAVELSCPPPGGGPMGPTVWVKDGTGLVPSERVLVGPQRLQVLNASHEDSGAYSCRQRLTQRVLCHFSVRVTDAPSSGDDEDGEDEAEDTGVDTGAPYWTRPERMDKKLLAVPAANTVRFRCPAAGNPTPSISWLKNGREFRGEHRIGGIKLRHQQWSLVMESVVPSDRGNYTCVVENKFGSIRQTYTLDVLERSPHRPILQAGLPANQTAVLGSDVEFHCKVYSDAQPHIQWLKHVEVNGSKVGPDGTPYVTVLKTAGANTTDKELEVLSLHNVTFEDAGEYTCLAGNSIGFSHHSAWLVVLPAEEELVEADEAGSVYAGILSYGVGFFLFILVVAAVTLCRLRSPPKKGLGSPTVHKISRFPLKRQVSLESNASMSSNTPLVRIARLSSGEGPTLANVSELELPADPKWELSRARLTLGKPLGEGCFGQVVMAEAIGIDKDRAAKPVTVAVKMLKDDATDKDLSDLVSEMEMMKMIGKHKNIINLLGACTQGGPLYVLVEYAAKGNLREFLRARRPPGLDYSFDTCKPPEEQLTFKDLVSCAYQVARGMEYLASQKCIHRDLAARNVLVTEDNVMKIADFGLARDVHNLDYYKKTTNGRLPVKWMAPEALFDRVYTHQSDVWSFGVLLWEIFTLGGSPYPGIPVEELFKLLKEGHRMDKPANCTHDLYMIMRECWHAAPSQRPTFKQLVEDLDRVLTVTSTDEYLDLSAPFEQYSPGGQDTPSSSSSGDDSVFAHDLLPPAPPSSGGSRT
In short: (§2)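 Purified recombinant kinase domains run in ELISA on precoated poly(Glu,Tyr) 4:1 (20 µg/mL) with 10 µM ATP in 50 mM HEPES pH 7.4, 50 mM MgCl2, 0.5 mM MnCl2, 0.2 mM Na3VO4, 1 mM DTT; 1% DMSO control; 60 min at 37 °C. Phosphotyrosine read by PY99 antibody, HRP anti-mouse IgG, OPD/H2O2 at 490 nm; inhibition = [1−A490/A490control]×100%; two separate experiments.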

[5] = target: Cyclin-dependent kinase 4 (Homo sapiens) (UniProt P11802); assay: Inhibition of CDK4 (unknown origin) at 10 nM relative to control
Sequence of Cyclin-dependent kinase 4 (Homo sapiens) (P11802 whole entry): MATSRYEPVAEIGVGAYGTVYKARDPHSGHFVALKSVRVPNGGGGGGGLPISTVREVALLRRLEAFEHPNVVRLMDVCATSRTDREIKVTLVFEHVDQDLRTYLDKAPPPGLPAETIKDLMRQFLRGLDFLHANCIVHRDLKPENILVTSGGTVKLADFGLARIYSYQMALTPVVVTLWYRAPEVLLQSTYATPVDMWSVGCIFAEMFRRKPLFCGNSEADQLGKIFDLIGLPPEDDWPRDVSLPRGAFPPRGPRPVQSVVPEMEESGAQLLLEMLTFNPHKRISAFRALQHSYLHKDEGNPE

[6] = target: Fibroblast growth factor receptor 1 (Homo sapiens, UniProt P11362); assay: Inhibition of FGFR1 (unknown origin) after 60 mins by ELISA
[7] = target: Hepatocyte growth factor receptor (Homo sapiens) (UniProt P08581); assay: Inhibition of c-Met (unknown origin) at 1000 nM relative to control
Sequence of Hepatocyte growth factor receptor (Homo sapiens) (P08581 whole entry): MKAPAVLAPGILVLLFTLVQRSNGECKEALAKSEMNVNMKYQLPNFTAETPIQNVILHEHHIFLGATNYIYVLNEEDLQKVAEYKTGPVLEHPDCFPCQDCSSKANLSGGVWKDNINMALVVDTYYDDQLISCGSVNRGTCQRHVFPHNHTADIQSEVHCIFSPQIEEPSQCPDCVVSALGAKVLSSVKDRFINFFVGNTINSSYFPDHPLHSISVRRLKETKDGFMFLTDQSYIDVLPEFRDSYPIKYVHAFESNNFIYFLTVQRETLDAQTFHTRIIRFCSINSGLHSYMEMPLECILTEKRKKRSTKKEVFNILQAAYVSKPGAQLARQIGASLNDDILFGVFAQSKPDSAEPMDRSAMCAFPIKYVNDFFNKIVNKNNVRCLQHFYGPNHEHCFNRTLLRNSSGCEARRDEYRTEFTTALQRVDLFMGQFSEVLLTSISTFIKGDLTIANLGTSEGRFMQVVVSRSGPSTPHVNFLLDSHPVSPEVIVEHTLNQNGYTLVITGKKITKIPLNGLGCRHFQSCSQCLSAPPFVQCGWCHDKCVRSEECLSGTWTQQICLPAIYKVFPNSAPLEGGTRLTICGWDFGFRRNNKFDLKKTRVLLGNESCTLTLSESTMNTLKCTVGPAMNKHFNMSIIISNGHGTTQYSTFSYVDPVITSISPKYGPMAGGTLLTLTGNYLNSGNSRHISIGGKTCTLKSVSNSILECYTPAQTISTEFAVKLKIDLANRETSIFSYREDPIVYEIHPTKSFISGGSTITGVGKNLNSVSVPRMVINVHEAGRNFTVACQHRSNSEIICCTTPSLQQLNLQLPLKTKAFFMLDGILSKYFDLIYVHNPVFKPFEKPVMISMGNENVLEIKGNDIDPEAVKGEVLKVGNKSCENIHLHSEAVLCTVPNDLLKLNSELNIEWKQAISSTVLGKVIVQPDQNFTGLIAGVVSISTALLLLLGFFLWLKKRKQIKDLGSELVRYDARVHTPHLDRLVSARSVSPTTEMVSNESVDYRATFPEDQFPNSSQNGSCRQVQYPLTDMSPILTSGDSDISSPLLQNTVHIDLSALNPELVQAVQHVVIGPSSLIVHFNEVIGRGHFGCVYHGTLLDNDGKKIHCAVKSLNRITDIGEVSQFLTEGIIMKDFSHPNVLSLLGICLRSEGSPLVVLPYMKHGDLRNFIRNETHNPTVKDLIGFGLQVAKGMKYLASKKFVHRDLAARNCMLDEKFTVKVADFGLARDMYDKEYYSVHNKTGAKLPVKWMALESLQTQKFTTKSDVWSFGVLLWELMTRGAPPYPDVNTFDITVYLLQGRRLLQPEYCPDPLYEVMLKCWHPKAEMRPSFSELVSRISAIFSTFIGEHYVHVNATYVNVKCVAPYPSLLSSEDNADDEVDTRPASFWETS
In short: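 ELISA with purified recombinant kinase on plates precoated with poly(Glu,Tyr) 4:1 at 20 µg/mL. ATP 10 µM in HEPES pH 7.4 buffer with MgCl2, MnCl2, Na3VO4 and DTT. Run 60 min at 37 °C. Detected with anti-phosphotyrosine PY99, HRP secondary antibody and o-phenylenediamine, read at 490 nm. Inhibition % = [1 − A490/A490 control]×100. 1% DMSO as negative control.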

[8] = target: T1, Ephrin type-B receptor 2 (Homo sapiens) (UniProt P29323); assay: Inhibition of EPH-B2 (unknown origin) at 10 nM relative to control; in short: as §2
T1 sequence (whole entry): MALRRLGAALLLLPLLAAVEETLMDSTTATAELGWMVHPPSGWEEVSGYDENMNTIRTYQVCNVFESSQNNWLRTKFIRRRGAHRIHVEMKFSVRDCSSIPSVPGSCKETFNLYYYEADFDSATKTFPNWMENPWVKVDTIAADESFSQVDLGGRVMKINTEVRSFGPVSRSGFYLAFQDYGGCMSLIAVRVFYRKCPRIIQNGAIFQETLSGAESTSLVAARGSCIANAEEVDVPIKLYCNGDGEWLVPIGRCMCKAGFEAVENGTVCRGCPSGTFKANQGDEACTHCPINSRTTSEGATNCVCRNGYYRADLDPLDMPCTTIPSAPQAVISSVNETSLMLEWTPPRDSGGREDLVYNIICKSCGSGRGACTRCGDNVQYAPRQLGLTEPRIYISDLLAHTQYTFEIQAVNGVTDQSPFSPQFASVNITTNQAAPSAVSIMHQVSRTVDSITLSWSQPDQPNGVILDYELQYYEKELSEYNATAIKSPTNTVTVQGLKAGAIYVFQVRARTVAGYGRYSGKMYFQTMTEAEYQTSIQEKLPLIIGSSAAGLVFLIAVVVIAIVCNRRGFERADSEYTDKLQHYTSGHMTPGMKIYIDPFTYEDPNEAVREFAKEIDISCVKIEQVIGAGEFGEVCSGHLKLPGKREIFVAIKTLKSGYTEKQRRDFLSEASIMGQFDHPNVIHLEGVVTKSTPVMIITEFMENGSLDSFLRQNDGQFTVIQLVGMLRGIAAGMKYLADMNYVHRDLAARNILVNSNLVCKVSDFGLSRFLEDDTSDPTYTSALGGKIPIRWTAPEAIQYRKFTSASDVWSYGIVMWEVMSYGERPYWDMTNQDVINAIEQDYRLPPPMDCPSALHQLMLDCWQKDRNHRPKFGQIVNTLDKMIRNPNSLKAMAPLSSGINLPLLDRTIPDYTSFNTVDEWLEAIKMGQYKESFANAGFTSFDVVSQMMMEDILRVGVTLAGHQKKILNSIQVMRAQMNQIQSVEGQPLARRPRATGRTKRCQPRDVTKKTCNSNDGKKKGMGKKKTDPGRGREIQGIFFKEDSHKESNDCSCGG

[9] = target: Mitogen-activated protein kinase 1 (Homo sapiens) (UniProt P28482); assay: Inhibition of ERK2 (unknown origin) at 100 nM relative to control
Sequence of Mitogen-activated protein kinase 1 (Homo sapiens) (P28482 whole entry): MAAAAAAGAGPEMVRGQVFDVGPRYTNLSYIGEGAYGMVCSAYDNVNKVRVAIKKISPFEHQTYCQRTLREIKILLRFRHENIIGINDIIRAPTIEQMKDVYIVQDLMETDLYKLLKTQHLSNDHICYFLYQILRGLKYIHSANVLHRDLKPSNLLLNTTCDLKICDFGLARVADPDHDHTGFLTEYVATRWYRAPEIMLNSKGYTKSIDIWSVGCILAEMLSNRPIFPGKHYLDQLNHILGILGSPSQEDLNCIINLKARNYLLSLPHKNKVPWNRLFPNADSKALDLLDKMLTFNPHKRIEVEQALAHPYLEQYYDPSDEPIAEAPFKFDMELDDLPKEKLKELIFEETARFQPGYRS

[10] = target: Fibroblast growth factor receptor 3 (Homo sapiens) (UniProt P22607); assay: Inhibition of FGFR3 (unknown origin) at 1000 nM relative to control; in short: as §2
[11] = target: T1, Ephrin type-B receptor 2 (Homo sapiens); assay: Inhibition of EPH-B2 (unknown origin) at 1000 nM relative to control; in short: as §2
[12] = AUC (0 to t) in ICR(CD-1) mouse at 10 mg/kg, po administered via gavage by triple quadrupole mass spectrometric analysis; type: ADME, organism-based; conditions: in vivo; in short: as §1
[13] = target: Ephrin type-A receptor 2 (Homo sapiens) (UniProt P29317); assay: Inhibition of EPH-A2 (unknown origin) at 1000 nM relative to control; in short: as §2
Sequence of Ephrin type-A receptor 2 (Homo sapiens) (P29317 whole entry): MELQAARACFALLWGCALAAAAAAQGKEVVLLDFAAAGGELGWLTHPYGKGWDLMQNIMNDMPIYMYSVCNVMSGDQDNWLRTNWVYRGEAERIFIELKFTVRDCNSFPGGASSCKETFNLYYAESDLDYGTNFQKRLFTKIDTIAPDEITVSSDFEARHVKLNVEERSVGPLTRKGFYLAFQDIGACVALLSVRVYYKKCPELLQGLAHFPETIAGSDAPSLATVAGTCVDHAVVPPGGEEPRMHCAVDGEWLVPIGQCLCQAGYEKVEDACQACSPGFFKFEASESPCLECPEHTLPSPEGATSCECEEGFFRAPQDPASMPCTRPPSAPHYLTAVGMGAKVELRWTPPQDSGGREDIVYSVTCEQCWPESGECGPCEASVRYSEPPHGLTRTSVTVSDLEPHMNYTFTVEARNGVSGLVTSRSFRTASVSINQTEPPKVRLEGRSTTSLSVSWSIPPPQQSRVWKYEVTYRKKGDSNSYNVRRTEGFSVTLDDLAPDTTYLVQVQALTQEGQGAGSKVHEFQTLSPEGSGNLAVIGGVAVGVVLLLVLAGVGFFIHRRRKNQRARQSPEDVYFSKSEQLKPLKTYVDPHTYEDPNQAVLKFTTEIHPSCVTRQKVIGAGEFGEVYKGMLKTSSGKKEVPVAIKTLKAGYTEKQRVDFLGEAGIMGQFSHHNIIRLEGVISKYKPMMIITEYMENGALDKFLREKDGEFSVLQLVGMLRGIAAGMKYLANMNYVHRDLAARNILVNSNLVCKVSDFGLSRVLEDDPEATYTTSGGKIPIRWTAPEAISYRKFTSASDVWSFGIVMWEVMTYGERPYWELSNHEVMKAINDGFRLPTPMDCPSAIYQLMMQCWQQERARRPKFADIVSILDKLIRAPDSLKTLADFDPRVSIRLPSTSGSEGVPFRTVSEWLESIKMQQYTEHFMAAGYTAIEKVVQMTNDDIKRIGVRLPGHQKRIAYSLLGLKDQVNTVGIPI

NCI-H1581 = assay: Antitumor activity against human NCI-H1581 cells xenografted in po dosed nude mouse assessed as tumor growth inhibition administered as qd for 7 to 10 days; type: functional, organism-based
In short: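 Female nude mice, 4-6 weeks old. NCI-H1581 cells (5×10^6 in 200 µL) injected s.c., grown to 700-800 mm³, then 1-mm³ fragments implanted s.c. by trocar. At 100-150 mm³ animals were randomized (vehicle n=12, treated n=6) and dosed orally once daily for 7 days. Tumours measured twice weekly, volume = length×width²/2. TGI calculated from change in tumour volume versus vehicle on the final day, with Student's t-test.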

[14] = target: Fibroblast growth factor receptor 4 (Homo sapiens) (UniProt P22455); assay: Inhibition of FGFR4 (unknown origin) at 100 nM relative to control; in short: as §2
Sequence of Fibroblast growth factor receptor 4 (Homo sapiens) (P22455 22-802 limits assumed): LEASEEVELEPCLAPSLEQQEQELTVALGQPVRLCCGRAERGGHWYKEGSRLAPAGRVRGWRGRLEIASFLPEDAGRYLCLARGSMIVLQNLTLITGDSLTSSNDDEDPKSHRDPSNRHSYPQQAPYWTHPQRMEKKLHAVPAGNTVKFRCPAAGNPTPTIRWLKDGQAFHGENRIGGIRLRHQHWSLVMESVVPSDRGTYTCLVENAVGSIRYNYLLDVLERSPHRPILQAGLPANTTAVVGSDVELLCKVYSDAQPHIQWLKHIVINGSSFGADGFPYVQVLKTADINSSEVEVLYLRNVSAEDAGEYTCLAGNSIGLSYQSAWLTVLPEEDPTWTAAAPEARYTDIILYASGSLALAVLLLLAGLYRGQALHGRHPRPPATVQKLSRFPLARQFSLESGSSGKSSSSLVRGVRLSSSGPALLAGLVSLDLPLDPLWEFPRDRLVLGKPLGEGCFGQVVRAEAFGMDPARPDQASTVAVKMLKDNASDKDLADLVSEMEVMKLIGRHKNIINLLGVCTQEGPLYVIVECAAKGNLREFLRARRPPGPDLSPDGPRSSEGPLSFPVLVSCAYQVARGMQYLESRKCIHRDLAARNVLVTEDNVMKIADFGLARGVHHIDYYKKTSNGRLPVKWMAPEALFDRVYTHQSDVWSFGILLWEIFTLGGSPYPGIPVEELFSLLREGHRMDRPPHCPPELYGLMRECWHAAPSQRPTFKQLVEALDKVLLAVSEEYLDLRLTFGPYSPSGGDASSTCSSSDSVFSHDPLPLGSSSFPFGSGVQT

Sequence of Cyclin-dependent kinase 1 (Homo sapiens) (P06493 whole entry, looked up): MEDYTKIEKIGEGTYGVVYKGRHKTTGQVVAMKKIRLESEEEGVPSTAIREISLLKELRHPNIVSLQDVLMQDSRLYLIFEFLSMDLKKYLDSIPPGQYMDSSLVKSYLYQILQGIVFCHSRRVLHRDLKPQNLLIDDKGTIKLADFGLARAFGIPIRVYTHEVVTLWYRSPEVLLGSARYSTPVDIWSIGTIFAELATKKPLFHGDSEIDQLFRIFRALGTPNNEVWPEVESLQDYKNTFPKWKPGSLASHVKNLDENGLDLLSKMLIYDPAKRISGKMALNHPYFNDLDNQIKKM

inhibition [1]: 5.6%
Cmax [2]: 1120 ng/mL
inhibition [3]: 1.4%
inhibition [4]: 82%
inhibition [5]: 4.4%
IC50 [6]: 31.1 nM
inhibition [7]: 47.5%
inhibition [8]: 48%
inhibition [9]: 2.5%
inhibition [10]: 94.2%
inhibition [11]: 86.9%
AUC(0-t) [12]: 7640 ng·h/mL
inhibition [13]: 100%
inhibition [14]: 27.2%
SMILES: Cc1ccc(C(=O)Nc2cccc(C(F)(F)F)c2)cc1-c1ccc2c(-c3cnn(C4CC4)c3)n[nH]c2c1
IC50 (KG-1): 108 nM
TGI (NCI-H1581): Dose-dependent effect
